Source: ChEMBL document CHEMBL5712079, “The H3K27me3-demethylase KDM6A is suppressed in breast cancer stem-like cells, and enables the resolution of bivalency during the mesenchymal-epithelial transition” (Oncotarget, 2017)
The source made the active and inactive calls.

Tests used:
Type in all cases: cell-based
[1] = target: Lysine-specific demethylase 6A (Homo sapiens) (UniProt O15550); assay: Inhibition of KDM6A in human MCF-10A cell assessed as FZD8 gene expression at 50 nM by qRT-PCR analysis
Chain of Lysine-specific demethylase 6A (Homo sapiens) (O15550 whole entry): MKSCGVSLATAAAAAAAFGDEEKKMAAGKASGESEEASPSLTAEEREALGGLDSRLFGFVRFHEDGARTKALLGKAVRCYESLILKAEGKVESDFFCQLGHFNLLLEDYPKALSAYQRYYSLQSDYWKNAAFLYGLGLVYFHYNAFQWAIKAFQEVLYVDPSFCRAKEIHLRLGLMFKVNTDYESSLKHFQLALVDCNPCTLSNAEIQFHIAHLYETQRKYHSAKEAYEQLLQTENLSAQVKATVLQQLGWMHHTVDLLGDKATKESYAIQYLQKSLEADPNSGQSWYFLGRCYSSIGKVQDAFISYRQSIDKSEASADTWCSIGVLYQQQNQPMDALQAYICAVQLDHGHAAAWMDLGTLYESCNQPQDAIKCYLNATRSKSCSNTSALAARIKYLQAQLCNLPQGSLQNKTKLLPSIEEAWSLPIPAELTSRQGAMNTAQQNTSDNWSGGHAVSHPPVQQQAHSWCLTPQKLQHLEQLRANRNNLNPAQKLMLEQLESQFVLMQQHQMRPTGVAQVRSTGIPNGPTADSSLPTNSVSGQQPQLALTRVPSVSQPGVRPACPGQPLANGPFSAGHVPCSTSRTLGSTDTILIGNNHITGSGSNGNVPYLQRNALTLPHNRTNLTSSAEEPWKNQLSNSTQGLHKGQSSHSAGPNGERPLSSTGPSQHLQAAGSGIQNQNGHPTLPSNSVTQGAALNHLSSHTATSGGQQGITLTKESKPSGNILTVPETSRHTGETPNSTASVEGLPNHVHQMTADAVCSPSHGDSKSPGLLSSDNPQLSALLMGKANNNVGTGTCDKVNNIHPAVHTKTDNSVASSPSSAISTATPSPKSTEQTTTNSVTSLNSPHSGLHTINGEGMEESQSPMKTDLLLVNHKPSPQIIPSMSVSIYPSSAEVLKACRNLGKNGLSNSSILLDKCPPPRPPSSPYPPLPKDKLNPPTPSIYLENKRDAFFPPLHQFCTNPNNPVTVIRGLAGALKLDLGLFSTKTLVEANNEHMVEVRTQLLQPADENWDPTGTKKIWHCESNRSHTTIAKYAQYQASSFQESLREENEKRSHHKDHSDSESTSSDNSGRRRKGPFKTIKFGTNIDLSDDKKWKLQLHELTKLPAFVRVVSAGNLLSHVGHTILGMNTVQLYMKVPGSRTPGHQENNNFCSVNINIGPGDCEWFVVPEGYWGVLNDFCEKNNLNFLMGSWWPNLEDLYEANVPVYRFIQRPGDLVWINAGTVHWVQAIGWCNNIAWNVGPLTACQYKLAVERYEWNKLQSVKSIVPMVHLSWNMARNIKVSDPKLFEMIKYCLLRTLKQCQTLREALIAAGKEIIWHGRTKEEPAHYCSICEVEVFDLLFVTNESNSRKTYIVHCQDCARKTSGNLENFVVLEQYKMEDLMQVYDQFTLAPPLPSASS
Procedure, shortened: (§1)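 MCF10A monolayers were exposed to TGFB at 2.5 ng/ml for 6 days to induce EMT, then cultured without TGFB for 10 days (MET) with compound at 50 nM or DMSO vehicle. Vehicle-only and TGFB-only arms served as references. RNA was analysed by qRT-PCR, normalised to GAPDH by 2^-ΔΔCt, and run in triplicate (mean ± SD). Significance was by unpaired t-tests with Holm-Sidak correction.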

[2] = target: Lysine-specific demethylase 6A (Homo sapiens) (UniProt O15550); assay: Inhibition of KDM6A in human MCF-10A cell assessed as MAP3K9 gene expression at 50 nM by qRT-PCR analysis; procedure, shortened: as §1
[3] = target: Lysine-specific demethylase 6A (Homo sapiens) (UniProt O15550); assay: Inhibition of KDM6A in human MCF-10A cell assessed as ILKAP gene expression at 50 nM by qRT-PCR analysis; procedure, shortened: as §1
[4] = target: Lysine-specific demethylase 6A (Homo sapiens) (UniProt O15550); assay: Inhibition of KDM6A in human MCF-10A cell assessed as LRRC8D gene expression at 50 nM by qRT-PCR analysis; procedure, shortened: as §1
[5] = target: Lysine-specific demethylase 6A (Homo sapiens) (UniProt O15550); assay: Inhibition of KDM6A in human MCF-10A cell assessed as COBLL1 gene expression at 50 nM by qRT-PCR analysis; procedure, shortened: as §1
[6] = target: Lysine-specific demethylase 6A (Homo sapiens) (UniProt O15550); assay: Inhibition of KDM6A in human MCF-10A cell assessed as FAM60A gene expression at 50 nM by qRT-PCR analysis; procedure, shortened: as §1
[7] = target: Lysine-specific demethylase 6A (Homo sapiens) (UniProt O15550); assay: Inhibition of KDM6A in human MCF-10A cell assessed as CDK4 gene expression at 50 nM by qRT-PCR analysis; procedure, shortened: as §1
[8] = target: Lysine-specific demethylase 6A (Homo sapiens) (UniProt O15550); assay: Inhibition of KDM6A in human MCF-10A cell assessed as MED30 gene expression at 50 nM by qRT-PCR analysis; procedure, shortened: as §1
[9] = target: Lysine-specific demethylase 6A (Homo sapiens) (UniProt O15550); assay: Inhibition of KDM6A in human MCF-10A cell assessed as CCNA1 gene expression at 50 nM by qRT-PCR analysis; procedure, shortened: as §1
[10] = target: Lysine-specific demethylase 6A (Homo sapiens) (UniProt O15550); assay: Inhibition of KDM6A in human MCF-10A cell assessed as PKP2 gene expression at 50 nM by qRT-PCR analysis; procedure, shortened: as §1
[11] = target: Lysine-specific demethylase 6A (Homo sapiens) (UniProt O15550); assay: Inhibition of KDM6A in human MCF-10A cell assessed as ZNF232 gene expression at 50 nM by qRT-PCR analysis; procedure, shortened: as §1
[12] = target: Lysine-specific demethylase 6A (Homo sapiens) (UniProt O15550); assay: Inhibition of KDM6A in human MCF-10A cell assessed as PUS3 gene expression at 50 nM by qRT-PCR analysis; procedure, shortened: as §1
[13] = target: Lysine-specific demethylase 6A (Homo sapiens) (UniProt O15550); assay: Inhibition of KDM6A in human MCF-10A cell assessed as THOC6 gene expression at 50 nM by qRT-PCR analysis; procedure, shortened: as §1
[14] = target: Lysine-specific demethylase 6A (Homo sapiens) (UniProt O15550); assay: Inhibition of KDM6A in human MCF-10A cell assessed as vimentin expression at 50 nM by immunostaining analysis
Procedure, shortened: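 MCF10A cells received TGFB (2.5 ng/ml; vehicle was 4 mM HCl with 0.1% BSA) to induce EMT, then TGFB was withdrawn in the presence of compound (50 nM) or DMSO. Cells were fixed and immunostained for vimentin and imaged by inverted fluorescence microscopy.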

[15] = target: Lysine-specific demethylase 6A (Homo sapiens) (UniProt O15550); assay: Inhibition of KDM6A in human MCF-10A cell assessed as C60ORF14 gene expression at 50 nM by qRT-PCR analysis; procedure, shortened: as §1
[16] = target: Lysine-specific demethylase 6A (Homo sapiens) (UniProt O15550); assay: Inhibition of KDM6A in human MCF-10A cell assessed as FAM117A gene expression at 50 nM by qRT-PCR analysis; procedure, shortened: as §1
[17] = target: Lysine-specific demethylase 6A (Homo sapiens) (UniProt O15550); assay: Inhibition of KDM6A in human MCF-10A cell assessed as CBX4 gene expression at 50 nM by qRT-PCR analysis; procedure, shortened: as §1
[18] = target: Lysine-specific demethylase 6A (Homo sapiens) (UniProt O15550); assay: Inhibition of KDM6A in human MCF-10A cell assessed as H2AFY2 gene expression at 50 nM by qRT-PCR analysis; procedure, shortened: as §1

Measured: inhibition

CCOC(=O)CCNc1cc(N2CCc3ccccc3CC2)nc(-c2ccccn2)n1
active: [1] | [2] | [3] | [4] | [5] | [6] | [7] | [8] | [9] | [10] | [11] | [12] | [13] | [14] | [15] | [16] | [17] | [18]
